# Published values collected from several papers.
# Protocols differ between the studies behind these lines.
# Cell line: HCT-116
# Observed: cell growth or viability
Compound,method,concentration,time,measurement,result
COc1ccc(C(=O)/C=C/c2cccnc2)cc1S(N)(=O)=O,SRB,,48 h,GI50,3.2 µM
Cc1nc2ccc(Br)cc2c(=O)n1/N=C/c1ccc(C(=O)O)cc1,LDH,200 µg/mL,24 h,viability,53.5%
COc1ccc(NC(=O)c2c(Nc3ccccc3)sc(C#N)c2NC(=O)CNc2ccc(OC)c(OC)c2)cc1,SRB,10 µM,48 h,viability,53.6%
COc1cc(CNC(=O)CCCC/C=C/C(C)C)ccc1O,SRB,10 µM,,inhibition,0%
COc1ccc(C(=O)/C=C/c2ccc3ccccc3c2)cc1S(N)(=O)=O,SRB,10 µM,,inhibition,198%
COc1cc2c(OC)nc3c4cc5c(cc4cc(OCCCN(C)C)c3c2cc1OC)OCO5,MTT,,72 h,GI50,15 µM
Cc1cc(C)n(C(=S)[S][Au][PH](CCCCCC[PH]([Au][S]C(=S)n2nc(C)cc2C)(c2ccccc2)c2ccccc2)(c2ccccc2)c2ccccc2)n1,,,,GI50,0.38 µM
COc1ccc(NCC(=O)Nc2c(C#N)sc(Nc3ccccc3)c2C(=O)Nc2ccc(OC)cc2)cc1,SRB,10 nM,48 h,viability,82.6%
COc1ccc(C(=O)/C=C/c2ccccc2Br)cc1S(N)(=O)=O,SRB,,48 h,GI50,1.5 µM
COc1cc2c(OC)nc3c4cc5c(cc4cc(OCCN4CCCC4)c3c2cc1OC)OCO5,MTT,,72 h,GI50,64 µM
COc1ccc(NC(=O)c2c(Nc3ccccc3)sc(C(=O)NN=Cc3cc(OC)c(OC)c(OC)c3)c2NC(C)=O)cc1,SRB,100 µM,48 h,viability,43.2%
COc1cccc2c1C(=O)c1c(O)c3c(c(O)c1C2=O)C[C@@](O)(C(=O)CO)C[C@@H]3O[C@H]1C[C@H](N)[C@H](O)[C@H](C)O1,SRB,,,IC50,0.11 µM
COc1cc2c(OC)nc3c4cc5c(cc4cc(O)c3c2cc1OC)OCO5,MTT,,72 h,GI50,5.7 µM
COc1ccc(C(=O)/C=C/c2cccc3ccccc23)cc1S(N)(=O)=O,SRB,10 µM,,inhibition,192%
COc1ccc(NC(=O)c2c(Nc3ccccc3)sc(C#N)c2NC(=O)CNc2ccc(Cl)cc2)cc1,SRB,0.1 µM,48 h,viability,72%
COc1ccc(C(=O)/C=C/c2cc3c(cc2Br)OCO3)cc1S(N)(=O)=O,SRB,10 µM,,inhibition,198%
COc1ccc(C=NNC(=O)c2sc(Nc3ccccc3)c(C(=O)Nc3ccc(OC)cc3)c2NC(C)=O)cc1,SRB,10 µM,48 h,viability,46.8%
COc1ccc2cc(/C=N/n3c(C)nc4ccc(Br)cc4c3=O)ccc2c1,LDH,200 µg/mL,24 h,viability,57%
COc1ccc(C(=O)/C=C/c2ccc(Cl)c(Cl)c2)cc1S(N)(=O)=O,SRB,10 µM,,inhibition,196%
COc1cccc(Oc2ccccc2NC(=O)CNC(=O)c2cccc3ccccc23)c1,SRB,,48 h,GI50,0.0955 µM
COc1cc(/C=N/n2c(C)nc3ccc(C)cc3c2=O)cc([N+](=O)[O-])c1O,LDH,200 µg/mL,24 h,viability,90%
COc1ccc(C(=O)/C=C/c2cccc(Cl)c2)cc1S(N)(=O)=O,SRB,,48 h,GI50,1.2 µM
CNS(=O)(=O)Nc1nccc(Cc2c(C)c3ccc(Oc4ncccn4)cc3oc2=O)c1F,CCK-8,,,GI50,3.23 µM
COc1ccc(NC(=O)c2c(Nc3ccccc3)sc(C#N)c2NC(=O)CNc2ccc(O)cc2)cc1,SRB,10 nM,48 h,viability,93.1%
CCN(CC)CCOc1cc2cc3c(cc2c2nc(OC)c4cc(OC)c(OC)cc4c12)OCO3,MTT,,72 h,GI50,≥ 100 µM
COc1ccccc1/C=C/C(=O)c1ccc(OC)c(S(N)(=O)=O)c1,SRB,10 µM,,inhibition,95%
COc1ccc(NC(=O)c2c(Nc3ccccc3)sc(C(=O)NN=Cc3ccc(Cl)cc3)c2NC(C)=O)cc1,SRB,1 µM,48 h,viability,74.2%
